# EBNA-1 inh: blocks EBNA-1 binding to DNA. EBNA-1 DNA binding, fluorescence polarization. inhibition, % at 14.8 µM. 0.34% of 300,000 active. AID 1950; in the data active = inhibition above about 28%
# GRIN3A LBD mod: modulators (binders) of human NR3A ligand-binding domain; Tm shift relative to glycine control, % at 25 µM; 2.5% of 340,000 active; NR3A LBD differential scanning fluorimetry, Tm shift; 0% = protein alone, 100% = glycine-bound protein; AID 1259313;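 active = melting temperature shift of at least 10% of the positive control shift, at one fixed dose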
# FID counter: counter-screen for HCV NS3 helicase inhibitors: DNA intercalator displacement; DNA fluorescent intercalator displacement, fluorescence; inhibition, % at 7.9 µM; 0.17% of 290,000 active; in the data active = inhibition above about 37%;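 note: 0% = vehicle and 100% = reference compound; higher means more ethidium bromide displaced from hairpin DNA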
# HCV NS3 hel inh: inhibitors of Hepatitis C virus NS3 helicase; NS3 helicase DNA unwinding, Cy5 molecular beacon fluorescence; inhibition, % at 10.9 µM; 0.56% of 290,000 active;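 active = inhibition above the mean of all tested compounds plus 3 SD, set per campaign, cut at about 35% in these data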;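 note: 0% = DMSO wells and 100% = thioflavine S control wells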
#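 Assay system: hepatitis C virus NS3 helicase domain fragment enzyme. Also added: annealed dual-labelled DNA beacon duplex, ATP-started. Timing: 1 h reaction at 25 °C, ATP-initiated. Technique: Cy5 fluorescence at 0 and 60 min, beacon hairpin quenching. Evaluation: % inhibition of unwinding. Replication: one well per compound.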
# FGF22 binding: FGF22 (human) thermal shift binding; recombinant FGF22 thermal shift, SYPRO orange fluorescence; percent of sucrose octasulfate shift, DMSO zero; activity (Tm shift, normalised), % at 9.99 µM; 1.5% of 340,000 active; Q9HCT0; AID 651658;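 active = mean Tm shift, scaled 0 neutral to 100 positive control, at about 1.3% or above, every replicate too, limit read from the data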
# Target sequence (Q9HCT0 whole entry, looked up): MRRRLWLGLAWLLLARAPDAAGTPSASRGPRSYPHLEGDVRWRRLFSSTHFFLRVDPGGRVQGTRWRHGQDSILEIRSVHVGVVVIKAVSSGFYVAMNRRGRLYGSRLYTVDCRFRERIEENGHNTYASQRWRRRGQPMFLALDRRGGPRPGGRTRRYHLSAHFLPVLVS
# ZTA DNA inh: ZTA (EBV) inhibition in EBNA-1 counter-screen; P03206; ZTA-DNA binding, fluorescence polarization; inhibition, % at 11 µM; 0.15% of 320,000 active; AID 2234; in the data active = inhibition above about 33%
# Target sequence (P03206 whole entry, looked up): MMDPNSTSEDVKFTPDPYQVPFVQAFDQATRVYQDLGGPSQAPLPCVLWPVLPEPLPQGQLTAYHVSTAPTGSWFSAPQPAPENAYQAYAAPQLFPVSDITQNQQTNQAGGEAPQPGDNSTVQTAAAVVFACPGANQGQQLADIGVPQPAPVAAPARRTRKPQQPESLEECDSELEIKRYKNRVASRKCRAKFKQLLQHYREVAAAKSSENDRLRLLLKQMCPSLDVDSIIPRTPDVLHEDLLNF
# The depositor's hits bear a star; / = not tested or not shown. A selection: hits, their analogues and other compounds. The true share with any hit is near 3.6%.
SMILES,EBNA-1 inh,GRIN3A LBD mod,FID counter,HCV NS3 hel inh,FGF22 binding,ZTA DNA inh
CC1=NN(c2ccc(Cl)cc2)C(=O)C1C(c1ccccc1O)c1c(C)[nH]n(-c2ccc(Cl)cc2)c1=O (stereo unspecified),-11,255*,3,15,/,-18
CO[C@H]1CN(C)C(=O)c2cc(NS(C)(=O)=O)ccc2OC[C@@H](C)N(CC2CCCCC2)C[C@H]1C,/,/,/,/,-1,/
CC(C)C#Cc1cnc2c(c1)C(=O)N([C@@H](C)CO)C[C@@H](C)[C@@H](CN(C)C(=O)Cc1ccccn1)O2,/,/,/,/,0,/
CC=Cc1ccc2n(c1=O)C[C@@H]1[C@@H](CO)[C@H](C(=O)N3CCc4ccccc4C3)[C@H]2N1Cc1ccncc1 (mixture of isomers),/,/,/,/,1.5*,/
CNc1ccccc1C(C)(C)c1cc(C)[nH]n1,13,0,-13,0,/,-7
C[C@H]1CCCCO[C@@H](CN(C)Cc2ccc(C(=O)O)cc2)[C@@H](C)CN([C@@H](C)CO)C(=O)c2cc(NS(=O)(=O)c3ccccc3)ccc2O1,/,/,/,/,0,/
O=C(Nn1c(O)c(C=C2N=c3ccccc3=N2)sc1=S)c1ccc(Cl)cc1,7,32*,10,5,/,14
O=C(NCc1cccc(F)c1)C1CCC(=O)N(C2CCCC2)C1 (stereo unspecified),1,1,-8,0,0,-2
CCc1nnc(NC(=O)c2ccc(OCc3c(C)noc3C)c(OC)c2)s1,1,0,-25,8,43*,-21
C[C@@H]1CN([C@H](C)CO)S(=O)(=O)c2ccc(C3=CCCCC3)cc2O[C@H]1CN(C)C(=O)Cc1ccncc1,/,/,/,/,0,/
O=C(CSc1ccsc1[N+](=O)[O-])Nc1cccc(F)c1,/,20*,9,18,0,/
CCCN1CNC(=S)N(c2ccc(C)cc2C)C1,1,1,-1,-3,0,-7
C[C@H](CO)N1C[C@H](C)[C@@H](CN(C)Cc2ccc(Cl)c(Cl)c2)Oc2ccc(NC(=O)C3CC3)cc2CC1=O,/,/,/,/,-1,/
Cc1cccc(C(=O)O/N=C(\N)c2ccc(Br)cc2)c1,21,9,-8,20,/,10
COc1ccc(Nc2nc3ccccc3nc2NS(=O)(=O)c2cccs2)c(OC)c1,6,-4,-6,-2,0,6
C[C@@H]1CN([C@@H](C)CO)C(=O)c2cccc(NC(=O)c3nc4ccccc4s3)c2O[C@H]1CN(C)Cc1ccc(C(=O)Nc2ccccc2N)cc1,/,/,/,/,0,/
NC(=O)[C@@H]1CCCN1Cc1nc(-c2ccc(C(F)(F)F)cc2)no1,11,3,1,-1,43*,-18
C[C@@H]1CN([C@@H](C)CO)C(=O)Cc2cc(NC(=O)Nc3ccc(C(F)(F)F)cc3)ccc2O[C@H]1CN(C)Cc1ccc2c(c1)OCO2,/,/,/,/,3.7*,/
O=c1c2cccc3c2c(nn1CN1CCOCC1)-c1ccccc1-3,9,-1,-3,0,/,-4
Cc1ccc(S(=O)(=O)N2CCOC2CNC(=O)C(=O)NCCN(C)C)cc1 (stereo unspecified),-8,13*,3,-15,0,-12
COc1ccc2c3c([nH]c2c1)[C@H](CO)N(Cc1ccc(Cl)cc1)CC31CN(Cc2nccs2)C1,/,/,/,/,0,/
CO[C@@H]1CN(C)C(=O)c2ccc(NC(C)=O)cc2OC[C@@H](C)N(C(=O)CN2CCOCC2)C[C@H]1C,/,/,/,/,0,/
CCC(=O)N1CCc2cc(Br)cc(S(=O)(=O)N(C)c3ccc(OC)cc3OC)c21,-4,-1,-35,6,43*,6
O=C(COC(=O)c1ccco1)Nc1nc2c(F)c(F)c(F)cc2s1,-2,-5,-8,20,0,-10
CC(C)C#Cc1ccc2c(c1)O[C@H](CN(C)CC1CCOCC1)[C@@H](C)CN([C@@H](C)CO)S2(=O)=O,/,/,/,/,0,/
SMILES,EBNA-1 inh,GRIN3A LBD mod,FID counter,HCV NS3 hel inh,FGF22 binding,ZTA DNA inh
N#Cc1cccc(C(c2nnnn2C2CCCC2)N2CCCCCC2)c1 (stereo unspecified),-12,0,-18,8,/,-18
COc1ccc2nc(NC(=O)c3ccc4ncsc4c3)sc2c1,-12,26*,-2,9,/,5
CCc1cccc(N=c2c([N+](=O)[O-])nn(-c3ccc4c(c3)OCCO4)n2O)c1,6,-6,6,-13,43*,-8
COC(=O)c1c(CC[C@@H](CO)NC(=O)N[C@H](Cn2cc(Cc3ccccc3)nn2)C(C)C)oc(C(C)=O)c1C(=O)OC,/,/,/,/,0,/
C[C@H](CO)N1C[C@H](C)[C@@H](CN(C)Cc2cccc(F)c2)Oc2ncc(C3=CCCC3)cc2C1=O,/,/,/,/,0,/
COc1cc(/C=C2\SC(c3ccc(C)cc3)=NC2=O)cc(OC)c1O,11,-17,-10,-5,0,26
Cc1cc(C)n2nc(C(=O)OCC(=O)c3ccccc3)nc2n1,/,4,/,/,0,/
O=C(C[C@@H]1CC[C@@H]2[C@H](COC[C@@H](O)CN2C(=O)Nc2ccc(C(F)(F)F)cc2)O1)NCCc1ccncc1,/,/,/,/,0,/
CCCn1c(=O)c2ccccc2n2c(SCCOc3ccc(OC)cc3)nnc12,-6,11*,-6,-10,0,2
Cc1ccc(C(=O)NCC(=O)Nc2ccc(C)c(S(=O)(=O)Nc3ccc(Cl)cc3)c2)s1,16,11*,-8,10,0,5
COc1ccc(Nc2nc(C)c3ccccc3n2)cc1,9,38*,-3,1,/,16
N#Cc1c(Cl)nc(-c2ccncc2)nc1-c1ccccc1,-13,11*,12,4,0,-11
CC(C)Cn1c(-c2cc(Br)ccc2F)nc2c1c(=O)[nH]c(=O)n2CC(C)C,-6,0,-40,-14,2.3*,3
Oc1ccccc1-c1cc(-c2ccc3c(c2)OCCO3)n[nH]1,-4,16*,-7,-10,/,2
C[C@@H]1CN([C@@H](C)CO)C(=O)Cc2cc(NC(=O)C3CC3)ccc2O[C@@H]1CN(C)C(=O)Nc1ccc(C(F)(F)F)cc1,/,/,/,/,-1,/
COc1ccccc1CCc1nnc(CCC(=O)N(C)Cc2ccncc2C)o1,-12,2,-13,-2,0,2
O=C(N/N=C/c1ccc(O)cc1)NC12CC3CC(CC(C3)C1)C2,-5,10*,-14,-5,0,2
CCc1ccc(NC(=O)C(=O)NCC(O)c2ccccc2)cc1 (stereo unspecified),12,-2,-7,4,43*,-16
CN(C(=O)c1ccncc1)c1ccccc1,-9,11*,-4,-1,0,0
CCOc1cccc(-c2cc(C(=O)N3N=C(C)CC3(O)C(F)F)c3ccccc3n2)c1 (stereo unspecified),-16,-5,-22,4,43*,4
O=C(/C=C/c1ccc(F)cc1)Nc1ccc(S(=O)(=O)N2CCOCC2)cc1,-4,22*,-10,-1,0,-20
O=C(NNC(=O)C1CC1)c1cc2cc3ccccc3nc2s1,-12,-1,0,-29,43*,-4
Cc1cccc(NC(=O)c2nc[nH]c2C(=O)NCCN(CCNC(=O)c2[nH]cnc2C(=O)Nc2cccc(C)c2)CCNC(=O)c2[nH]cnc2C(=O)Nc2cccc(C)c2)c1,/,14*,/,/,0,/
COc1ccccc1CNC(=O)c1nn(C)c2c1CS(=O)(=O)c1ccccc1-2,-1,18*,-21,-8,0,-6
C[C@H](NC(=O)[C@@H]1[C@@H](CO)[C@@H]2Cn3c(cccc3=O)[C@@H]2N1Cc1cccnc1)c1ccccc1,/,/,/,/,0,/
